Experimental data taken from ChEMBL document CHEMBL1155270, “Modifications at the C-terminus to improve pyrrole-imidazole polyamide activity in cell culture” (J Med Chem, 2009).
pIC50: −log10 of the molar value.

Columns and labels:
Nucleic Acid [1] = assay: Binding affinity to 5'-GTGCATACGTGGGC-3' sequence of DNA assessed as change in melting temperature by spectrophotometry; type: nucleic-acid assay
LNCaP [2] = assay: Cytotoxicity against human LNCAP cells assessed as cell viability at 0.01 to 30 uM after 48 hrs by WST1 assay; type: functional
In short: (§1)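 LNCaP cells were seeded at 10-15 × 10^2 per well and allowed to settle 48 h before polyamide was added as 2× media solutions (DMSO <0.1%). After 48 h exposure, media was replaced and cells recovered 24 h. WST-1 was added for 30 min and A450 read. Wells were corrected for media-only background and normalized to untreated controls.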

Nucleic Acid [3] = assay: Binding affinity to 14mer DNA assessed as change in melting temperature by spectrophotometry; type: nucleic-acid assay
In short: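 Thermal melting of 14-mer oligonucleotide duplexes (HRE or ARE sequence) with and without polyamide, read by UV spectrophotometry in 1 cm quartz cuvettes with a thermostatted holder. Buffer was 10 mM sodium cacodylate, 10 mM KCl, 10 mM MgCl2, 5 mM CaCl2, pH 7.0. ΔTm is taken relative to the free duplex.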

Nucleic Acid [4] = assay: Binding affinity to 5'-TTGCAGAACAGCAA-3' sequence of DNA assessed as change in melting temperature by spectrophotometry; type: nucleic-acid assay
LNCaP [5] = assay: Cytotoxicity against human LNCAP cells after 48 hrs by WST1 assay; type: functional, cell-based; in short: as §1

CN(C)CCCNC(=O)CCNC(=O)c1cc(NC(=O)c2cc(NC(=O)c3nc(NC(=O)c4cc(NC(=O)[C@H](N)CCNC(=O)c5nc(NC(=O)c6cc(NC(=O)c7cc(NC(=O)c8sccc8Cl)cn7C)cn6C)cn5C)cn4C)cn3C)cn2C)cn1C
ΔTm (Nucleic Acid [1]): 12.4 °C

CN(CCCN)CCCNC(=O)c1cc(NC(=O)c2cc(NC(=O)c3nc(NC(=O)c4cc(NC(=O)[C@H](N)CCNC(=O)c5nc(NC(=O)c6cc(NC(=O)c7cc(NC(=O)c8sccc8Cl)cn7C)cn6C)cn5C)cn4C)cn3C)cn2C)cn1C
ΔTm (Nucleic Acid [1]): 14.8 °C

Cn1cc(NC(=O)c2cc(NC(=O)c3nc(NC(=O)c4cc(NC(=O)[C@H](N)CCNC(=O)c5nc(NC(=O)c6cc(NC(=O)c7cc(NC(=O)c8nccn8C)cn7C)cn6C)cn5C)cn4C)cn3C)cn2C)cc1C(=O)NCCCCCCCNC(=O)c1cccc(C(=O)O)c1
Activity (LNCaP [2]): <50%
ΔTm (Nucleic Acid [3]): 2.6 °C

Cn1cc(NC(=O)c2cc(NC(=O)c3nc(NC(=O)c4cc(NC(=O)[C@H](N)CCNC(=O)c5nc(NC(=O)c6cc(NC(=O)c7cc(NC(=O)c8nccn8C)cn7C)cn6C)cn5C)cn4C)cn3C)cn2C)cc1C(=O)NCCCNC(=O)c1cccc(C(=O)O)c1
Activity (LNCaP [2]): <50%
ΔTm (Nucleic Acid [3]): 1.5 °C

Cn1cc(NC(=O)c2cc(NC(=O)c3cc(NC(=O)c4nc(NC(=O)[C@H](N)CCNC(=O)c5cc(NC(=O)c6cc(NC(=O)c7cc(NC(=O)c8nccn8C)cn7C)cn6C)cn5C)cn4C)cn3C)cn2C)cc1C(=O)NCCCN
ΔTm (Nucleic Acid [4]): 16.2 °C

CN(CCCN)CCCNC(=O)c1cc(NC(=O)c2cc(NC(=O)c3nc(NC(=O)c4cc(NC(=O)[C@H](N)CCNC(=O)c5nc(NC(=O)c6cc(NC(=O)c7cc(NC(=O)c8nccn8C)cn7C)cn6C)cn5C)cn4C)cn3C)cn2C)cn1C
ΔTm (Nucleic Acid [3]): 6.4 °C

Cn1cc(NC(=O)c2cc(NC(=O)c3cc(NC(=O)c4nc(NC(=O)[C@H](N)CCNC(=O)c5cc(NC(=O)c6cc(NC(=O)c7cc(NC(=O)c8nccn8C)cn7C)cn6C)cn5C)cn4C)cn3C)cn2C)cc1C(=O)NCCCCCCCN
ΔTm (Nucleic Acid [4]): 14.3 °C

CN(C)CCCNC(=O)CCNC(=O)c1cc(NC(=O)c2cc(NC(=O)c3cc(NC(=O)c4nc(NC(=O)[C@H](N)CCNC(=O)c5cc(NC(=O)c6cc(NC(=O)c7cc(NC(=O)c8nccn8C)cn7C)cn6C)cn5C)cn4C)cn3C)cn2C)cn1C
ΔTm (Nucleic Acid [4]): 14.3 °C

Cn1cc(NC(=O)c2cc(NC(=O)c3cc(NC(=O)c4nc(NC(=O)[C@H](N)CCNC(=O)c5cc(NC(=O)c6cc(NC(=O)c7cc(NC(=O)c8nccn8C)cn7C)cn6C)cn5C)cn4C)cn3C)cn2C)cc1C(=O)NCCCCCCCNC(=O)c1cccc(C(=O)O)c1
Activity (LNCaP [2]): <50%
pIC50 (LNCaP [5]): < 4.52
ΔTm (Nucleic Acid [4]): 10.4 °C

Cn1cc(NC(=O)c2cc(NC(=O)c3cc(NC(=O)c4nc(NC(=O)[C@H](N)CCNC(=O)c5nc(NC(=O)c6cc(NC(=O)c7nc(NC(=O)c8nccn8C)cn7C)cn6C)cn5C)cn4C)cn3C)cn2C)cc1C(=O)NCCCN
ΔTm (Nucleic Acid [3]): 4.1 °C

CN(CCCN)CCCNC(=O)c1cc(NC(=O)c2cc(NC(=O)c3cc(NC(=O)c4nc(NC(=O)[C@H](N)CCNC(=O)c5cc(NC(=O)c6cc(NC(=O)c7cc(NC(=O)c8nccn8C)cn7C)cn6C)cn5C)cn4C)cn3C)cn2C)cn1C
ΔTm (Nucleic Acid [4]): 17.3 °C

CN(CCCN)CCCNC(=O)c1cc(NC(=O)c2cc(NC(=O)c3cc(NC(=O)c4nc(NC(=O)[C@H](N)CCNC(=O)c5nc(NC(=O)c6cc(NC(=O)c7nc(NC(=O)c8nccn8C)cn7C)cn6C)cn5C)cn4C)cn3C)cn2C)cn1C
ΔTm (Nucleic Acid [3]): 3.1 °C

Cn1cc(NC(=O)c2cc(NC(=O)c3nc(NC(=O)c4cc(NC(=O)[C@H](N)CCNC(=O)c5nc(NC(=O)c6cc(NC(=O)c7cc(NC(=O)c8sccc8Cl)cn7C)cn6C)cn5C)cn4C)cn3C)cn2C)cc1C(=O)NCCCCCCCN
ΔTm (Nucleic Acid [1]): 12.7 °C

Cn1cc(NC(=O)c2cc(NC(=O)c3cc(NC(=O)c4nc(NC(=O)[C@H](N)CCNC(=O)c5nc(NC(=O)c6cc(NC(=O)c7nc(NC(=O)c8nccn8C)cn7C)cn6C)cn5C)cn4C)cn3C)cn2C)cc1C(=O)NCCCON
ΔTm (Nucleic Acid [3]): 0.1 °C

Cn1cc(NC(=O)c2cc(NC(=O)c3nc(NC(=O)c4cc(NC(=O)[C@H](N)CCNC(=O)c5nc(NC(=O)c6cc(NC(=O)c7cc(NC(=O)c8sccc8Cl)cn7C)cn6C)cn5C)cn4C)cn3C)cn2C)cc1C(=O)NCCCN
ΔTm (Nucleic Acid [1]): 13.5 °C

Cn1cc(NC(=O)c2cc(NC(=O)c3cc(NC(=O)c4nc(NC(=O)[C@H](N)CCNC(=O)c5nc(NC(=O)c6cc(NC(=O)c7nc(NC(=O)c8nccn8C)cn7C)cn6C)cn5C)cn4C)cn3C)cn2C)cc1C(=O)NCCCCCCCNC(=O)c1cccc(C(=O)O)c1
ΔTm (Nucleic Acid [3]): 0.7 °C

CN(CCCNC(=O)c1cccc(C(=O)O)c1)CCCNC(=O)c1cc(NC(=O)c2cc(NC(=O)c3cc(NC(=O)c4nc(NC(=O)[C@H](N)CCNC(=O)c5nc(NC(=O)c6cc(NC(=O)c7nc(NC(=O)c8nccn8C)cn7C)cn6C)cn5C)cn4C)cn3C)cn2C)cn1C
ΔTm (Nucleic Acid [3]): 0.9 °C

Cn1cc(NC(=O)c2cc(NC(=O)c3nc(NC(=O)c4cc(NC(=O)[C@H](N)CCNC(=O)c5nc(NC(=O)c6cc(NC(=O)c7cc(NC(=O)c8sccc8Cl)cn7C)cn6C)cn5C)cn4C)cn3C)cn2C)cc1C(=O)NCCCNC(=O)c1cccc(C(=O)O)c1
ΔTm (Nucleic Acid [1]): 9.5 °C

CN(C)CCCNC(=O)CCNC(=O)c1cc(NC(=O)c2cc(NC(=O)c3cc(NC(=O)c4nc(NC(=O)[C@H](N)CCNC(=O)c5nc(NC(=O)c6cc(NC(=O)c7nc(NC(=O)c8nccn8C)cn7C)cn6C)cn5C)cn4C)cn3C)cn2C)cn1C
ΔTm (Nucleic Acid [1]): 1.6 °C

Cn1cc(NC(=O)c2cc(NC(=O)c3nc(NC(=O)c4cc(NC(=O)[C@H](N)CCNC(=O)c5nc(NC(=O)c6cc(NC(=O)c7cc(NC(=O)c8nccn8C)cn7C)cn6C)cn5C)cn4C)cn3C)cn2C)cc1C(=O)NCCCCCCCN
ΔTm (Nucleic Acid [3]): -0.9 °C

Cn1cc(NC(=O)c2cc(NC(=O)c3nc(NC(=O)c4cc(NC(=O)[C@H](N)CCNC(=O)c5nc(NC(=O)c6cc(NC(=O)c7cc(NC(=O)c8nccn8C)cn7C)cn6C)cn5C)cn4C)cn3C)cn2C)cc1C(=O)NCCCN
ΔTm (Nucleic Acid [3]): 5.3 °C

Cn1cc(NC(=O)c2cc(NC(=O)c3cc(NC(=O)c4nc(NC(=O)[C@H](N)CCNC(=O)c5nc(NC(=O)c6cc(NC(=O)c7nc(NC(=O)c8nccn8C)cn7C)cn6C)cn5C)cn4C)cn3C)cn2C)cc1C(=O)NCCCCCCCN
ΔTm (Nucleic Acid [3]): 2.1 °C

Cn1cc(NC(=O)c2cc(NC(=O)c3cc(NC(=O)c4nc(NC(=O)[C@H](N)CCNC(=O)c5nc(NC(=O)c6cc(NC(=O)c7nc(NC(=O)c8nccn8C)cn7C)cn6C)cn5C)cn4C)cn3C)cn2C)cc1C(=O)NCCCNC(=O)c1cccc(C(=O)O)c1
ΔTm (Nucleic Acid [3]): 0.5 °C

CN(C)CCCNC(=O)CCNC(=O)c1cc(NC(=O)c2cc(NC(=O)c3nc(NC(=O)c4cc(NC(=O)[C@H](N)CCNC(=O)c5nc(NC(=O)c6cc(NC(=O)c7cc(NC(=O)c8nccn8C)cn7C)cn6C)cn5C)cn4C)cn3C)cn2C)cn1C
ΔTm (Nucleic Acid [3]): 3.6 °C

CN(CCCNC(=O)c1cccc(C(=O)O)c1)CCCNC(=O)c1cc(NC(=O)c2cc(NC(=O)c3nc(NC(=O)c4cc(NC(=O)[C@H](N)CCNC(=O)c5nc(NC(=O)c6cc(NC(=O)c7cc(NC(=O)c8nccn8C)cn7C)cn6C)cn5C)cn4C)cn3C)cn2C)cn1C
Activity (LNCaP [2]): <50%
ΔTm (Nucleic Acid [3]): 4 °C

Cn1cc(NC(=O)c2cc(NC(=O)c3nc(NC(=O)c4cc(NC(=O)[C@H](N)CCNC(=O)c5nc(NC(=O)c6cc(NC(=O)c7cc(NC(=O)c8sccc8Cl)cn7C)cn6C)cn5C)cn4C)cn3C)cn2C)cc1C(=O)NCCCON
ΔTm (Nucleic Acid [1]): 10.6 °C

Cn1cc(NC(=O)c2cc(NC(=O)c3nc(NC(=O)c4cc(NC(=O)[C@H](N)CCNC(=O)c5nc(NC(=O)c6cc(NC(=O)c7cc(NC(=O)c8sccc8Cl)cn7C)cn6C)cn5C)cn4C)cn3C)cn2C)cc1C(=O)NCCCCCCCNC(=O)c1cccc(C(=O)O)c1
ΔTm (Nucleic Acid [1]): 9 °C
